sEH inhibitor: soluble epoxide hydrolase (human) inhibition; P34913; recombinant human sEH enzymatic activity assay; inhibition, % at 2 µM; hit rate 0.34% among 91,000; AID 707; in the data active = inhibition above about 80%
HIV Rev-RRE inh: HIV Rev-RRE protein-RNA interaction inhibition. P05866. Rev peptide-RRE RNA binding, FRET. inhibition, % at 8 µM. hit rate 0.79% among 97,000;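 active = inhibition above the screen-wide mean plus 3 SD, cut at about 35% in these data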;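 note: 0% = median DMSO wells and 100% = median Neomycin B control wells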
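Test system: labelled RRE RNA duplex and labelled Rev peptide. Times: 5 min compound–RNA preincubation, then 15 min with peptide, 25 °C. Doses: single-dose 8 µM. Measured by: FRET, excitation 480 nm, emission 540 nm donor and 671 nm acceptor. Measure: % inhibition of FRET ratio versus controls.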
sEH activator: activators of human soluble epoxide hydrolase; purified human sEH enzymatic activity, activator screen; activation, % at 2 µM; hit rate 0.04% among 91,000; in the data active = activation above about 37%
ERa coact inh: ER-alpha (human) coactivator binding inhibition; AID 629; TR-FRET ER-alpha LBD / SRC-1 peptide, estradiol-bound; inhibition, % at 25.6 µM; P03372; hit rate 1.7% among 86,000; in the data active = inhibition above about 50%;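 note: 0% = receptor plus peptide control and 100% = peptide only without receptor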
Target sequence (P03372 whole entry, looked up, the tested form may be a part): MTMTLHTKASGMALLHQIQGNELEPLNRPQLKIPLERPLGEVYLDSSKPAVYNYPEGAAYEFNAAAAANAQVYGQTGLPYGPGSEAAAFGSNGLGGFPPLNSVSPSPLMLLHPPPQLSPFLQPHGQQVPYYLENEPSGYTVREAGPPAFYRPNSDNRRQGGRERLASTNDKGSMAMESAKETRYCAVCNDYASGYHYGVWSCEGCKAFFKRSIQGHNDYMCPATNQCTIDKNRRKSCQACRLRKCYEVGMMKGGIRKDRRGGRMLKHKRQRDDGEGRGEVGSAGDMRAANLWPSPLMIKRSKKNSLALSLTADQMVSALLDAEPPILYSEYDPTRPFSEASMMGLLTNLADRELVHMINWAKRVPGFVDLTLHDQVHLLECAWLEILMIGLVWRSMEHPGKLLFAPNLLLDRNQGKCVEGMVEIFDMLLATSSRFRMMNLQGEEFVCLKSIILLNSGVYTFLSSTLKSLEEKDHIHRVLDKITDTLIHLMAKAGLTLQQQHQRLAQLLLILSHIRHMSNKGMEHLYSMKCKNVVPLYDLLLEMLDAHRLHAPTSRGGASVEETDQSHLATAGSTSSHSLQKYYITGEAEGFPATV
ERa SRC1 pot: enhances coactivator binding to human estrogen receptor alpha; P03372; TR-FRET ERalpha-LBD/SRC-Cy5 coactivator binding, 2 h; 100 = basal binding, no effect; coactivator binding (% of control), % at 25.6 µM; hit rate 1.3% among 86,000; AID 639; in the data active = activity above about 200%;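 note: binding measured in presence of low estradiol as agonist stimulus; 0% = peptide alone without receptor and 100% = receptor with peptide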
ERb SRC1 inh: blocks coactivator binding to human estrogen receptor beta; TR-FRET ER-beta LBD / SRC1-Cy5 peptide binding; receptor agonist-loaded with 1 µM estradiol; inhibition, % at 25.6 µM; hit rate 1.3% among 86,000; Q92731;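 active = compounds whose percent inhibition of the receptor-coactivator binding signal exceeds about 50% in the single-dose screen, limit read from the data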;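 note: 0% = receptor plus peptide wells without compound and 100% = peptide-only wells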
Active calls of the source: *; x = no result given; + = active, no number; [ ] = remark or other dose. Hits are enriched below; roughly 3.5% of the tested compounds scored in any of these assays.

SMILES | sEH inhibitor | HIV Rev-RRE inh | sEH activator | ERa coact inh | ERa SRC1 pot | ERb SRC1 inh
Cc1ccc(N2CC(C(=O)NCc3cccnc3)CC2=O)cc1 (configuration not stated) | -3 | 7 | 6 | -11 | 101 | -20
Cc1ccccc1-c1ccc(Nc2ccc(N3CCOCC3)cc2)nn1 | -3 | 6 | 4 | 99*[fluorescence artefact?] | 7 | 80*[fluorescence artefact?]
O=C(O)c1cccc(-n2cccc2/C=N/O)c1 | 10 | -5 | -7 | 76*[fluorescence artefact?] | 46 | 77*[fluorescence artefact?]
O=S(=O)(/N=C(\Sc1ccc(Cl)cc1)c1ccccc1)c1ccccc1 | x | 9 | x | 77* | 27 | 55*[fluorescence artefact?]
O=C(NC1CCCCC1)C1CCN(S(=O)(=O)N2CCCCCC2)CC1 | 80 | 1 | -80 | 7 | 119 | 0
CC(C)c1nnc(NC(=O)C2CCN(c3cnccn3)CC2)s1 | -11 | 3 | 10 | 4 | 110 | -4
Cc1cc([N+](=O)[O-])ccc1NCc1ccccc1 | 3 | 5 | -2 | x | x | x
O=C(Nc1ccc2c(c1)OCCO2)C1CCCN1S(=O)(=O)c1ccc(Cl)cc1 (configuration not stated) | 3 | 5 | -5 | 5 | 107 | -10
CCC(C)NC(=O)c1cc(CC(C)C)on1 (configuration not stated) | -16 | 2 | 16 | -3 | 93 | -11
COc1cc(C(=O)NCc2ccc(C)cc2)ccc1OCc1c(C)noc1C | 22 | 3 | -21 | -9 | 104 | -14
COc1ccc(OC)c(/C=N/NC(=O)c2csc3ccccc23)c1 | 84* | 1 | -84 | x | x | x
Cc1cc(NC(=O)CSc2nnc3c(C)cc4cc(C)c(C)cc4n23)no1 | -6 | -1 | 4 | 74*[fluorescence artefact?] | 241*[fluorescence artefact?] | 37
CCOc1ccc2nc(SCC(=O)N(C)C)[nH]c2c1 | 12 | 6 | -10 | 3 | 123 | -2
Cc1ccc(S(=O)(=O)N2CCCN(c3nc4cc(C)ccc4cc3C#N)CC2)cc1 | 17 | 37* | -12 | 35 | 350*[fluorescence artefact?] | 45
Fc1ccc(OCCCCCN2CCCC2)cc1 | 8 | 7 | -6 | x | x | x
CCOC(=O)c1[nH]c2cc(OC)c(OC)cc2c1NC(=O)c1nonc1C | -3 | 7 | 3 | 1 | 125 | -7
O=C(Cc1cc(=O)[nH]c(=O)[nH]1)N1CCN(C(=O)c2ccco2)CC1 | x | x | x | -2 | 120 | 5
CCCC1(C(=O)O)NC(c2ccccc2O)C2C(=O)N(Cc3ccccc3)C(=O)C21 (configuration not stated) | 0 | 12 | 1 | 6 | 115 | -3
CCCCn1c(N)c(N(CC)C(=O)c2ccc3c(c2)S(=O)(=O)c2ccccc2C3=O)c(=O)[nH]c1=O | 2 | 4 | -3 | -8 | 100 | -6
Cc1ccc(S(=O)(=O)N[C@@H](C)C(=O)N2CCC(C(=O)N3CCC[C@H]3C(=O)O)CC2)cc1 | -5 | 5 | 6 | -6 | 126 | 4
COc1ccc(C(=O)CSc2nnc(-c3ccc(S(=O)(=O)N4CCOCC4)cc3)o2)cc1 | -23 | -1 | 21 | -6 | 470*[fluorescence artefact?] | 18
CC1(C)COC(c2cccn2Cc2ccc(F)cc2Cl)=N1 | 0 | 7 | 1 | 16 | 82 | 20
CCN(CC)C(=O)c1ccc(S(=O)(=O)NCc2cccnc2)cc1 | -2 | 5 | 2 | -5 | 130 | -4
Cc1ccc(C2C3CSCC=C3C(C#N)=C(N)C2(C#N)C#N)cc1 (configuration not stated) | x | x | x | -5 | 88 | -6
Cc1cc(Nc2ccccc2)c2c([N+](=O)[O-])c(C)cc(C)c2n1 | 6 | 17 | -2 | x | x | x
SMILES | sEH inhibitor | HIV Rev-RRE inh | sEH activator | ERa coact inh | ERa SRC1 pot | ERb SRC1 inh
O=C(CSc1nc2cc(Cl)ccc2s1)c1cc2ccccc2o1 | 8 | 68* | -6 | x | x | x
O=C(Cc1cccs1)Nc1ccon1 | 18 | 11 | -16 | 23 | 90 | 24
O=c1[nH]c2cc3c(cc2cc1C(c1nnnn1Cc1ccccc1)N1CCN2CCCC2C1)OCCO3 (configuration not stated) | 4 | 16 | -6 | 72*[fluorescence artefact?] | 129 | 44
O=S(=O)(c1ccc(OCC(O)CN2CCN(c3ccc(F)cc3)CC2)cc1)N1CCOCC1 (configuration not stated) | 11 | 8 | -12 | 2 | 89 | 10
COC(=O)c1ccc(CSc2nc3c(cnn3-c3ccccc3)c(=O)[nH]2)o1 | 7 | 3 | -4 | -38 | 258*[fluorescence artefact?] | -18
C=CCn1c(SCC(=O)NCc2ccccc2)nnc1C1CCCCC1 | -14 | 1 | 15 | 3 | 113 | -2
O=C(CSc1nc2ccccc2o1)c1ccc2c(c1)OCCO2 | -9 | 3 | 8 | 3 | 108 | -7
C/C(=N\NC(=O)c1ccccc1O)C1C(=O)c2ccccc2C1=O | 5 | 10 | -6 | x | x | x
O=S(=O)(/C=C/c1ccccc1)N1CCN(c2cccc(Cl)c2)CC1 | -38 | 3 | 38* | 3 | 111 | -1
COC(=O)\C(C(C)=O)=C(/C=C/C=C/C=C/N(C)C)N(C)C | x | 82* | x | 36 | 45 | 42
CCOc1cc(C(=O)OCC(=O)NCc2ccco2)cc(OCC)c1OCC | 2 | -5 | -1 | 57*[fluorescence artefact?] | 80 | 45
COc1ccc(N(CC(=O)NCCSc2ccccn2)S(C)(=O)=O)cc1Cl | x | 2 | x | -1 | 116 | -2
CN1CC=C2C(C#N)=C(N)C(C#N)(C#N)C(Cc3ccccc3)C2C1 (configuration not stated) | -8 | 72* | 6 | -9 | 112 | -10
O=C(COC(=O)c1ccc(S(=O)(=O)NCc2ccco2)cc1)NC1CCCCCC1 | 90* | 6 | -90 | x | x | x
CC(C)(C)OC(=O)COc1cc(OCC(=O)OC(C)(C)C)c2c(=O)cc(-c3ccccc3)oc2c1 | 11 | -5 | -9 | x | x | x
Cc1ccc(N2CCn3c2nc2c3c(=O)n(CCc3ccccc3)c(=O)n2C)cc1 | x | x | x | 60*[fluorescence artefact?] | 182 | 49
Cc1nnc(NCc2ccncc2)c2ccccc12 | 0 | 3 | 1 | 60*[fluorescence artefact?] | 179 | 50*[fluorescence artefact?]
Cc1cc(Nc2ccccc2)nc(N2CCOCC2)n1 | -8 | 8 | 9 | -9 | 102 | -10
C=C(C)C(=O)Nc1ccc(OC(F)(F)C(F)F)c(NC(=O)C(=C)C)c1 | 7 | -3 | -8 | -38 | 210* | -14
O=c1[nH]c2ccc(Br)cc2c(-c2ccccc2)c1N1CCOCC1 | -8 | 9 | 8 | 30 | 429*[fluorescence artefact?] | 19
Cc1cccc(C)c1N1CCN(c2ccc3nnc(C(F)(F)F)n3n2)CC1 | -2 | 12 | 5 | 7 | 101 | 20
CCOC(=O)c1c(C)[nH]c(C)c1C(=O)CSc1nnc(-c2ccc(OC(F)F)cc2)o1 | 19 | 10 | -18 | 46 | 276* | 24
COc1ccc(CCN2C(=O)C3C4CC(C5C(C(=O)N/N=C\c6ccc(Cl)cc6)=NOC45)C3C2=O)cc1OC (configuration not stated) | 94* | 6 | -94 | 3 | 114 | 2

Screening data: PubChem BioAssay, several laboratories
